The values below come from ChEMBL document CHEMBL1122792, “Synthesis and biological evaluation of radiolabeled beta-ruthenocenylalanine” (J Med Chem, 1984).

Series [1] has as its system Mus musculus. In words: Distribution of Radioactivity in adrenals of CD-1 Mice by intravenous administration of compound after 1 day expressed as dose/gram. Format: ADME, organism-based, Adrenal gland. To be noted: in vivo, 24 h. In outline: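 Female CD-1 mice, 7 1/2 weeks old (25-29 g), fed and watered ad libitum. Agent given in physiological saline, pH adjusted to 7.4 and filtered, by lateral tail vein injection under ether anesthesia. Tissues collected at 5 min, 1 h, 4 h and 1 day. Injectate samples counted as standard; results as mean % injected dose/g with range.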

Series [2] concerns Rattus norvegicus. In words: Distribution of Radioactivity in small intestine of Fisher 344 Rats by intravenous administration of compound after 1 day expressed as dose/gram. The format is ADME, organism-based. The conditions noted are these: in vivo, 24 h. In outline:
(§1)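 Female Fischer 344 rats, 10-12 weeks old (170-200 g), food and water ad libitum; four rats per time point. About 6.3 μCi given in 0.05 mL saline (pH 7.4, filtered) by lateral tail vein under ether anesthesia. Tissues sampled at 5 min, 1 h, 4 h or 1 day. %ID/g computed from injectate standards; mean and range given.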

The test system of series [3] is Rattus norvegicus. The series can be described thus: Distribution of Radioactivity in thymus of Fisher 344 Rats by intravenous administration of compound after 4 hour expressed as dose/gram. The format is ADME, organism-based. To be noted: in vivo. The procedure, abridged: as §1
The test system of series [4] is Rattus norvegicus. In words: Distribution of Radioactivity in lungs of Fisher 344 Rats by intravenous administration of compound after 1 hour expressed as dose/gram. The format is ADME, organism-based, Lung. To be noted: in vivo. The procedure, abridged:
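Female Fischer 344 rats, 10-12 weeks old (170-200 g), fed and watered ad libitum; four rats per time point. Each received ~6.3 μCi in 0.05 mL saline (pH 7.4, filtered), given by lateral tail vein under ether anesthesia. Tissues taken at 5 min, 1 h, 4 h and 1 day. Injectate standards used; values as mean % injected dose/g with range.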

As for beta-[103,106Ru]Ruthenocenylalanine, the Injected in series [1] is 0.556%; in series [2] it was 0.044%; in series [3], 0.035%; in series [4] it was 0.424%.
